The values that follow come from ChEMBL document CHEMBL1141306, “ES-242 derivatives and cycloheptapeptides from Cordyceps sp. strains BCC 16173 and BCC 16176” (J Nat Prod, 2007).

Non-standard residues stand in square brackets, D forms with d. Residues, ends and D or L forms follow the SMILES beside them. NMeY = CN[C@@H](Cc1ccc(O)cc1)C(=O)O; dNMeF = CN[C@H](Cc1ccccc1)C(=O)O; Sar = CNCC(=O)O

In assay [1] the test system is Plasmodium falciparum. Description: Antimalarial activity against multidrug-resistant Plasmodium falciparum K1 at 10 ug/mL. The format is functional. The gist of the method:
(§1)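 Multidrug-resistant P. falciparum K1 cultures assayed by microculture radioisotope technique (Desjardins method). IC50 determined, and percent inhibition measured at a single concentration of 10 µg/mL.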

Assay [2] concerns Plasmodium falciparum. The assay can be described thus: Antimalarial activity against multidrug-resistant Plasmodium falciparum K1. The format is functional, organism-based. Summed up:
as §1

Assay [3] deals with Vero. Description: Cytotoxicity against african green monkey Vero cells. The settings on record: Chlorocebus sabaeus. The format is cell-based. The gist of the method:
(§2)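 Colorimetric cytotoxicity assay on KB (oral epidermoid carcinoma), BC (breast cancer), NCI-H187 (small cell lung cancer) and Vero (African green monkey kidney fibroblast) cells. Values reported as IC50 (µM).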

In assay [4] the test system is NCI-H187. Description: Cytotoxicity against human NCI-H187 cells. The format is functional, cell-based. The gist of the method: as §2
The nature of assay [5]: Cytotoxicity against human BC cells. The format is functional, cell-based. Summed up: as §2
Assay [6] relates to KB. The assay can be described thus: Cytotoxicity against human KB cells. The format is functional, cell-based. Summed up:
as §2

In general, inhibition refers to the share of the control response that was lost under treatment. Regarding `COc1cc(OC)c2c(O)c3c(c(-c4c5c(c(O)c6c(OC)cc(O)cc46)CO[C@@H](C)[C@H]5O)c2c1)[C@H](O)[C@H](C)OC3`, the inhibition at 10 µg/mL in assay [1] is < 50%.

What is called IC50 is the concentration needed to halve the response being measured. Turning to `COc1cc(OC)c2c(O)c3c(c(-c4c(O)cc(OC)c5c(O)c6c(cc45)[C@H](O)[C@H](C)OC6)c2c1)[C@H](O)[C@H](C)OC3`, the IC50 in assay [2] was found to be 3.3 µM.

Turning to `COc1cc(OC)c2c(O)c3c(c(-c4c5c(c(O)c6c(OC)cc(OC)cc46)CO[C@@H](C)[C@H]5OC(C)=O)c2c1)[C@H](OC(C)=O)[C@H](C)OC3`, the IC50 in assay [2] stood at 3.3 µM.

For the compound `COc1cc(OC)c2c(O)c3c(c(-c4c5c(c(O)c6c(OC)cc(O)cc46)CO[C@@H](C)[C@H]5OC(C)=O)c2c1)[C@H](OC(C)=O)[C@H](C)OC3`, the inhibition at 10 µg/mL in assay [1] was < 50%.

Turning to `COc1cc(OC)c2c(O)c3c(c(-c4c5c(c(O)c6c(OC)cc(OC)cc46)CO[C@@H](C)[C@H]5O)c2c1)[C@H](O)[C@H](C)OC3`, in assay [1], the inhibition at 10 µg/mL is < 50%. In assay [2], the midpoint of inhibition, the IC50, lay at 8.1 µM.

Consider `COc1cc(OC)c2c(O)c3c(c(-c4c(OC)cc(OC)c5c(O)c6c(cc45)[C@H](O)[C@H](C)OC6)c2c1)[C@H](O)[C@H](C)OC3`, for which, in assay [1], the inhibition at 10 µg/mL was < 50%. Besides, 12 µM corresponded to half-maximal inhibition in assay [2] (IC50).

Regarding `CC[C@H](C)[C@@H]1NC(=O)[C@H](Cc2ccc(O)cc2)N(C)C(=O)[C@H](Cc2ccccc2)NC(=O)CN(C)C(=O)[C@@H]2CCCN2C(=O)[C@@H](Cc2ccccc2)N(C)C(=O)[C@H](CC(C)C)NC1=O` [CORDYHEPTAPEPTIDE A] (cyclo(F[NMeY]IL[dNMeF]P[Sar])), the IC50 in assay [3] came out at 14 µM; in assay [4], 0.18 µM; in assay [5] it was 0.2 µM; in assay [2], 3.8 µM; in assay [6] it was 0.78 µM.
